Tests used:
[1] = target: T1, Adenosine receptor A2a (Homo sapiens, UniProt P29274); test: Displacement of [3H]ZM-241,385 from human N-terminal FLAG-tagged adenosine A2A receptor expressed in HEK293 cell membrane assessed as radioligand binding at 10 uM by microbeta scintillation counting method relative to control; type: cell membranes
How it was run: (§1)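 Membranes from HEK293 cells stably expressing hA2AAR-WT (15 µg protein) or transiently expressing W246A mutant (4 µg; harvested 48 h post-transfection), ADA-treated. Incubated 2 h at 25 °C in 50 mM Tris-HCl pH 7.4 with 2.5 nM [3H]ZM-241,385 ± 10 µM test compound; filtration, scintillation counting. 100% = no compound; 0% = nonspecific (100 µM NECA for WT, 10 µM ZM-241,385 for mutant). Means of ≥3 independent assays in duplicate.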

[2] = tested on: Adenosine A2 receptor (Homo sapiens), P29275+P29274 [W246A]; test: Displacement of [3H]ZM-241,385 from human N-terminal FLAG-tagged adenosine A2A receptor W246A 6.48 mutant expressed in HEK293 cell membrane assessed as radioligand binding at 10 uM by microbeta scintillation counting method relative to control; type: cell membranes; how it was run: as §1
[3] = target: T1, Adenosine receptor A2a; test: Displacement of [3H]ZM-241,385 from human N-terminal FLAG-tagged adenosine A2A receptor expressed in HEK293 cell membrane by microbeta scintillation counting method; type: cell membranes
How it was run: (§2)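 Competition binding to ADA-treated HEK293 membranes, WT receptor stably expressed (15 µg protein) or W246A mutant transiently expressed (4 µg). 2.5 nM [3H]ZM-241,385 with increasing compound concentrations, 2 h at 25 °C in 50 mM Tris-HCl pH 7.4. Filtration and scintillation counting. IC50 from a one-site fit. Nonspecific binding: 100 µM NECA (WT) or 10 µM ZM-241,385 (mutant). ≥3 independent assays in duplicate. Fold change = WT IC50 / mutant IC50.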

[4] = tested on: Adenosine A2 receptor (Homo sapiens), P29275+P29274 [W246A]; test: Displacement of [3H]ZM-241,385 from human N-terminal FLAG-tagged adenosine A2A receptor W246A 6.48 mutant expressed in HEK293 cell membrane assessed as radioligand residence time at 10 uM by microbeta scintillation counting method; type: cell membranes
How it was run: (§3)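 Dissociation assay on HEK293 membranes (WT stable, 15 µg; W246A transient, 4 µg). Preequilibration with 2.5 nM [3H]ZM-241,385 for 1 h at 4 °C. Dissociation started with 100 µM NECA ± 100 µM compound (WT, times over 180 min) or 10 µM ZM-241,385 ± 10 µM compound (mutant, over 30 min). Filtration, scintillation counting. One-phase dissociation fit gave residence time versus control. ≥3 assays in duplicate.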

[5] = tested on: Adenosine A2 receptor (Homo sapiens), P29275+P29274 [W246A]; test: Displacement of [3H]ZM-241,385 from human N-terminal FLAG-tagged adenosine A2A receptor W246A 6.48 mutant expressed in HEK293 cell membrane assessed as decrease in radioligand residence time at 10 uM by microbeta scintillation counting method relative to control; type: cell membranes; how it was run: as §3
[6] = target: T1, Adenosine receptor A2a; test: Displacement of [3H]ZM-241,385 from human N-terminal FLAG-tagged adenosine A2A receptor expressed in HEK293 cell membrane assessed as decrease in radioligand residence time at 100 uM by microbeta scintillation counting method relative to control; type: cell membranes; how it was run: as §3
[7] = target: T1, Adenosine receptor A2a; test: Displacement of [3H]ZM-241,385 from human N-terminal FLAG-tagged adenosine A2A receptor expressed in HEK293 cell membrane assessed as radioligand residence time at 100 uM by microbeta scintillation counting method; type: cell membranes; how it was run: as §3
[8] = target: Adenosine A2 receptor (Homo sapiens, UniProt P29275+P29274, W246A); test: Displacement of [3H]ZM-241,385 from human N-terminal FLAG-tagged adenosine A2A receptor W246A 6.48 mutant expressed in HEK293 cell membrane by microbeta scintillation counting method; type: cell membranes; how it was run: as §2
[9] = tested on: HEK293; test: Ratio of IC50 for human N-terminal FLAG-tagged adenosine A2A receptor expressed in HEK293 cell membrane to IC50 for human N-terminal FLAG-tagged adenosine A2A receptor W246A 6.48 mutant expressed in HEK293 cell membrane; type: cell-based; how it was run: as §2

T1 sequence (P29274 whole entry): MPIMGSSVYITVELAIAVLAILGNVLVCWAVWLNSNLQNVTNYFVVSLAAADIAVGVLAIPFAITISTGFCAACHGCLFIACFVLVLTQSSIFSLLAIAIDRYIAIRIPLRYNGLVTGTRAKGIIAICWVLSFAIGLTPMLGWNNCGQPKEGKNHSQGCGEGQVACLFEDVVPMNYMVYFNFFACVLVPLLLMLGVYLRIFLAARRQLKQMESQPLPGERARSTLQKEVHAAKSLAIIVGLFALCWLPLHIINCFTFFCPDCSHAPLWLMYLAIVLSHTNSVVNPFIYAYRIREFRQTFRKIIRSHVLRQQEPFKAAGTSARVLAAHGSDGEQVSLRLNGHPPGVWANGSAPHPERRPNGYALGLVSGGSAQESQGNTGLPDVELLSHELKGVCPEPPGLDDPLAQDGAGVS

Activity [1]	Activity [2]	Structure (SMILES)	other results
88%	111%	N=C(N)NC(=O)c1nc(Cl)c(NCC(=O)O)nc1N	
99%	101%	N=C(N)NC(=O)c1nc(Cl)c(NCCc2nnn[nH]2)nc1N	
30%	1.8%	N=C(N)NC(=O)c1nc(Cl)c(N2CCCCCC2)nc1N [N,N-HEXAMETHYLENEAMILORIDE]	IC50 [3]: 5.1 µM; TIME [4]: 0.0233 h; fold change (FC) [5]: 1.9; fold change (FC) [6]: 2.2; TIME [7]: 0.467 h; IC50 [8]: 0.27 µM; Ratio IC50 [9]: 19
96%	70%	N=C(N)NC(=O)c1nc(Cl)c(NCCC(=O)O)nc1N	
92%	32%	NC(N)=NC(=O)c1nc(Cl)c(NCCc2ccc(Cl)cc2)nc1N	
96%	48%	N=C(N)NC(=O)c1nc(Cl)c(NCc2ccc(F)cc2)nc1N	
68%	6.6%	NC(N)=NC(=O)c1nc(Cl)c(NC2Cc3ccccc3C2)nc1N	
63%	5.2%	NC(N)=NC(=O)c1nc(Cl)c(NCCc2ccc(OC(F)(F)F)cc2)nc1N	
87%	73%	N=C(N)NC(=O)c1nc(Cl)c(NCc2ccncc2)nc1N	
67%	4.8%	NC(N)=NC(=O)c1nc(Cl)c(NCCc2ccc(Br)cc2)nc1N	
54%	1.1%	N=C(N)NC(=O)c1nc(Cl)c(NCCc2ccccc2)nc1N	
87%	48%	CCOC(=O)CCNc1nc(N)c(C(=O)NC(=N)N)nc1Cl	
77%	21%	N=C(N)NC(=O)c1nc(Cl)c(NCc2ccccc2)nc1N	
85%	32%	Cc1ccc(S(=O)(=O)NCCNc2nc(N)c(C(=O)NC(=N)N)nc2Cl)cc1	
51%	1.8%	COc1ccc(CCNc2nc(N)c(C(=O)N=C(N)N)nc2Cl)cc1OC	
68%	5.8%	NC(N)=NC(=O)c1nc(Cl)c(NCCc2ccc([N+](=O)[O-])cc2)nc1N	
82%	18%	N=C(N)NC(=O)c1nc(Cl)c(NCCS(=O)(=O)Cc2ccccc2)nc1N	

More lines, now with the values behind:

Structure (SMILES)	Activity [1]	Activity [2]	other results
NC(N)=NC(=O)c1nc(Cl)c(NCCCc2ccccc2)nc1N	60%	9%	
NC(N)=NC(=O)c1nc(Cl)c(NCCc2ccc(O)cc2)nc1N	72%	9.5%	
N=C(N)NC(=O)c1nc(Cl)c(N)nc1N	71%	11%	
CCOc1ccc(CCNc2nc(N)c(C(=O)N=C(N)N)nc2Cl)cc1.O=C(O)C(F)(F)F	27%	3.5%	IC50 [3]: 3.4 µM; TIME [4]: 0.0217 h; fold change (FC) [5]: 2.1; fold change (FC) [6]: 1.5; TIME [7]: 0.667 h; IC50 [8]: 0.05 µM; Ratio IC50 [9]: 76
N=C(N)NC(=O)c1nc(Cl)c(NCc2cccnc2)nc1N	71%	46%	
N=C(N)NC(=O)c1nc(Cl)c(NCCNCc2ccccc2)nc1N	90%	65%	
N=C(N)NC(=O)c1nc(Cl)c(NCCSCc2ccccc2)nc1N	84%	35%	
Cc1ccc(CCNc2nc(N)c(C(=O)N=C(N)N)nc2Cl)cc1	50%	2.1%	
COc1ccc(CCNc2nc(N)c(C(=O)N=C(N)N)nc2Cl)cc1.Cl	31%	-0.4%	IC50 [3]: 4.4 µM; TIME [4]: 0.0333 h; fold change (FC) [5]: 1.3; fold change (FC) [6]: 1.5; TIME [7]: 0.733 h; IC50 [8]: 0.12 µM; Ratio IC50 [9]: 37
CCN(CC)CCNc1nc(N)c(C(=O)NC(=N)N)nc1Cl	85%	53%	
C=CCOc1ccc(CCNc2nc(N)c(C(=O)N=C(N)N)nc2Cl)cc1	43%	2.2%	
COc1cccc(CCNc2nc(N)c(C(=O)N=C(N)N)nc2Cl)c1.Cl	41%	5.4%	IC50 [3]: 8.1 µM; TIME [4]: 0.0133 h; fold change (FC) [5]: 3.4; fold change (FC) [6]: 1.5; TIME [7]: 0.7 h; IC50 [8]: 0.25 µM; Ratio IC50 [9]: 32
Cl.NC(N)=NC(=O)c1nc(Cl)c(NCCc2ccc3c(c2)OCO3)nc1N	35%	1%	IC50 [3]: 5.6 µM; TIME [4]: 0.02 h; fold change (FC) [5]: 2.3; TIME [7]: 1.02 h; IC50 [8]: 0.07 µM; Ratio IC50 [9]: 80
NC(N)=NC(=O)c1nc(Cl)c(NCCc2ccc(Cl)c(Cl)c2)nc1N	82%	11%	
CCCCOc1ccc(CCNc2nc(N)c(C(=O)N=C(N)N)nc2Cl)cc1	66%	3.4%	
NC(N)=NC(=O)c1nc(Cl)c(NCCc2ccc(OCc3ccccc3)cc2)nc1N	75%	4%	
N#CCCNc1nc(N)c(C(=O)NC(=N)N)nc1Cl	65%	17%	
